The target in assay [1] is T1, Mineralocorticoid receptor (Homo sapiens, UniProt P08235).
T1 sequence (P08235 whole entry): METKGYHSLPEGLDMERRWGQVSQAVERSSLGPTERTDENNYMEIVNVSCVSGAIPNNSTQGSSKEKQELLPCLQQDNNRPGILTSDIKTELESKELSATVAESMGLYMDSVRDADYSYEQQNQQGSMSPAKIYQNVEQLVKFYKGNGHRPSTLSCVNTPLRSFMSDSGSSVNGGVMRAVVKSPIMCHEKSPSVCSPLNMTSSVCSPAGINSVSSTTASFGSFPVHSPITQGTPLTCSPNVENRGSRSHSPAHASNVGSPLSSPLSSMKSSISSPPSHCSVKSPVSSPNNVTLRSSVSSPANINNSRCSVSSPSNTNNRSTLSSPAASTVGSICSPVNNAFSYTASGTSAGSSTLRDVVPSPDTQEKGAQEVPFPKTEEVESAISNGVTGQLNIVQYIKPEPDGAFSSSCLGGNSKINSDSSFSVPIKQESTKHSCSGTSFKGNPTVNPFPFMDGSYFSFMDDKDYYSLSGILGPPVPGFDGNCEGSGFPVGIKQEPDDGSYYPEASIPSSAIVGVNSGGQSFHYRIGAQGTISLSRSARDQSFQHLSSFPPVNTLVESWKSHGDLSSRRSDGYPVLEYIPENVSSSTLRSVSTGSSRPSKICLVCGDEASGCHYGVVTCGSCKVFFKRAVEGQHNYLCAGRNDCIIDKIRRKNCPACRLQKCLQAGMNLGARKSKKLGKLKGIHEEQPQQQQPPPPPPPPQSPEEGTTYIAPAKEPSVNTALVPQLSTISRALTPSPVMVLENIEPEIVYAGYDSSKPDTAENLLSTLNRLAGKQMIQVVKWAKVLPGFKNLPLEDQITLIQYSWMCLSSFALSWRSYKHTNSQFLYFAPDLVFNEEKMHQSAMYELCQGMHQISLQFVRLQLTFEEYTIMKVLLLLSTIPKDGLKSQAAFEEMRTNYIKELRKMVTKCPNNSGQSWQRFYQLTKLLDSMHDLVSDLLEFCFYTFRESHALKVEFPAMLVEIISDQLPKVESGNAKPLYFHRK
The assay is described as follows: Binding affinity to MR. The gist of the method:
(§1)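 Competitive binding assays on PR and MR. Values are means of at least three separate experiments, each with triplicate determinations, ± SEM. A value without SEM comes from a single determination.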

Assay [2] concerns RPMI-8226. Description: Inhibition of tumor growth in human RPMI8226 cells xenografted nude mouse at 30 mg/kg, po after 4 weeks relative to Dexamethasone. It counts as functional. On the technique in general: A xenograft is tissue or cells of one species grown in another, often human tumour cells in immunodeficient mice.
Assay [3] deals with T2, Glucocorticoid receptor (Homo sapiens, UniProt P04150).
T2 sequence (P04150 whole entry): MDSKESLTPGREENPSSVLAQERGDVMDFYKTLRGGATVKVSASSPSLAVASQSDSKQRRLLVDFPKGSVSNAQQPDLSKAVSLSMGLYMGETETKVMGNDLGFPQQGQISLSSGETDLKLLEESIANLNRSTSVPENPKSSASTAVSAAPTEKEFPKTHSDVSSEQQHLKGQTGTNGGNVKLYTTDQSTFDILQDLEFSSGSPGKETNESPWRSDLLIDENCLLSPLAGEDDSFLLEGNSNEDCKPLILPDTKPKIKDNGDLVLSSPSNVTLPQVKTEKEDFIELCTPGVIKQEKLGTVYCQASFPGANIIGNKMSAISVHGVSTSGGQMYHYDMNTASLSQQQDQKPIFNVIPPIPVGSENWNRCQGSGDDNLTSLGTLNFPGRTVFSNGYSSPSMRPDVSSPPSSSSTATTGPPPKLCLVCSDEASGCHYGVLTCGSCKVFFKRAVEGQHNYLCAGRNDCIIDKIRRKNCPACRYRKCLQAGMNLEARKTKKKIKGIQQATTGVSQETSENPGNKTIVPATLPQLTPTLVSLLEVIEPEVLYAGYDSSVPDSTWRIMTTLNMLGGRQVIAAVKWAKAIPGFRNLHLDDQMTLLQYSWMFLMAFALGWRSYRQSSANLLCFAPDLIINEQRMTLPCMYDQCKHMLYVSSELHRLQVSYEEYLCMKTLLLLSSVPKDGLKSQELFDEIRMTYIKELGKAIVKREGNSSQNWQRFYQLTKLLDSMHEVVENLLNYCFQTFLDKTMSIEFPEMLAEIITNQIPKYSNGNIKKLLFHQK
The assay is described as follows: Antagonist activity at human GR expressed in CV1 cells by GRE activation assay. It counts as functional, cell-based, CV-1.

The test system of assay [4] is RPMI-8226. The assay is described as follows: Inhibition of tumor growth in human RPMI8226 cells xenografted nude mouse at 3 mg/kg, po after 4 weeks relative to Dexamethasone. Type of assay: functional.
A further assay addresses T3, Progesterone receptor (Homo sapiens, UniProt P06401).
T3 sequence (P06401 whole entry): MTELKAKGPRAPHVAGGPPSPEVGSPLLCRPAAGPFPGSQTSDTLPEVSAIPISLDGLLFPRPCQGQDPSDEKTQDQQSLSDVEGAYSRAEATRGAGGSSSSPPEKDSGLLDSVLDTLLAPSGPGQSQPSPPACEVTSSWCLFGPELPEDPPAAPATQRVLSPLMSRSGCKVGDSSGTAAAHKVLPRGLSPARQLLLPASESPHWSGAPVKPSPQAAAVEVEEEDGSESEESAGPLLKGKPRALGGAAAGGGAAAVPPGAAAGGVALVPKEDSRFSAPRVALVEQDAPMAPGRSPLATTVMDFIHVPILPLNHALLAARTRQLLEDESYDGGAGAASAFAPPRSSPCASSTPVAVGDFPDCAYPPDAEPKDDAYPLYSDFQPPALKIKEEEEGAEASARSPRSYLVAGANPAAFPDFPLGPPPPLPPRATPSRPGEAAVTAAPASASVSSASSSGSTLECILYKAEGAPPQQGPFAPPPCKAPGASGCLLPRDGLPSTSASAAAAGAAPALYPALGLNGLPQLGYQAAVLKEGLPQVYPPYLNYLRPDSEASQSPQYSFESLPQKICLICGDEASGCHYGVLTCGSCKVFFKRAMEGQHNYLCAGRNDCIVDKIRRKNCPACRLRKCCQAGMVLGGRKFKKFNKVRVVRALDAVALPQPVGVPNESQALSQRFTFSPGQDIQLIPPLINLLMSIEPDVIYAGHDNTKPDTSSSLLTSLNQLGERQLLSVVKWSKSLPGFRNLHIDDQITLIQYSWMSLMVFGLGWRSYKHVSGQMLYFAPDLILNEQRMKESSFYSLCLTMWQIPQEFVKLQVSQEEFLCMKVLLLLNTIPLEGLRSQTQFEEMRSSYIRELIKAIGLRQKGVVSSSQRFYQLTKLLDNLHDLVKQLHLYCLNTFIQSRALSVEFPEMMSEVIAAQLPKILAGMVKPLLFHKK
Description: Binding affinity to PR. The gist of the method:
as §1

Assay [5] has as its target T2, Glucocorticoid receptor. Description: Binding affinity to GR.
Assay [6] has as its system RPMI-8226. Description: Inhibition of tumor growth in human RPMI8226 cells xenografted nude mouse at 10 mg/kg, po after 4 weeks relative to Dexamethasone. Type of assay: functional.
For another assay, the target named is T4, Androgen receptor (Homo sapiens, UniProt P10275).
T4 sequence (P10275 whole entry): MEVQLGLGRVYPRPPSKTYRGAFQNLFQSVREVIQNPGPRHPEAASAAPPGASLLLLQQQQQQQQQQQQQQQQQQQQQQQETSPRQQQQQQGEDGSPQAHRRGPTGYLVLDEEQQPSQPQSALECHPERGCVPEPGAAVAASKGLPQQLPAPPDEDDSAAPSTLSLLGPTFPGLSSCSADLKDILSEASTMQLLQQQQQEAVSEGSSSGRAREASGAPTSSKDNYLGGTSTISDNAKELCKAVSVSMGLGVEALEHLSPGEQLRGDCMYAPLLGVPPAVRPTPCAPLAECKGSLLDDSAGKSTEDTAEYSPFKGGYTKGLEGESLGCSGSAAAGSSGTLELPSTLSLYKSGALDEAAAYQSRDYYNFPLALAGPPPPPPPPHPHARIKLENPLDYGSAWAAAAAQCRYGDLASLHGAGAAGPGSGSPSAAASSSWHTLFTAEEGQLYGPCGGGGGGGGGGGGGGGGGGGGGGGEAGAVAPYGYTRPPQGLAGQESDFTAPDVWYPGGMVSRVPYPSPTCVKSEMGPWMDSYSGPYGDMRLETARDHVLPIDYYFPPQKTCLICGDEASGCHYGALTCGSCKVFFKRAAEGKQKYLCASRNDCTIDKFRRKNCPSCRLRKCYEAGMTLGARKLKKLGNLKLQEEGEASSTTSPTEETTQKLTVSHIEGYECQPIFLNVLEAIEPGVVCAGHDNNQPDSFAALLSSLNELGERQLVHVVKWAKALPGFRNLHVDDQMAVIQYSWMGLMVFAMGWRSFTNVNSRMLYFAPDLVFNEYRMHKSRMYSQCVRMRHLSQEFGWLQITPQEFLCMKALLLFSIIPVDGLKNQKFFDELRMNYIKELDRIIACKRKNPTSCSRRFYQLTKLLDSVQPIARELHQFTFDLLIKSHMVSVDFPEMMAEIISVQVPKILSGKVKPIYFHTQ
Description: Binding affinity to AR.

The Ki is the dissociation constant of the complex between target and ligand, obtained from inhibition or displacement. A high value points to a looser hold on the target. What is called EC50 is the concentration giving half of the maximal effect. `COc1c(O)ccc2c1-c1ccc3c(c1/C(=C/c1sccc1C(O)C(F)(F)F)O2)C(C)=CC(C)(C)N3` (racemic): the Ki amounted to 670 nM in assay [1], 1780 nM at Progesterone receptor, 1.4 nM at Glucocorticoid receptor [5] and 1900 nM on Androgen receptor. In addition, the figures for the Efficacy in the assay on RPMI-8226 [2], with RPMI-8226 [4] and in the assay with RPMI-8226 [6] were 97%, 52% and 89%, respectively. This compound also gave a concentration giving a half-maximal response (EC50) at Glucocorticoid receptor [3] of 0.3 nM.

For the origin of these results see ChEMBL document CHEMBL1148778, “Synthesis and characterization of nonsteroidal glucocorticoid receptor modulators for multiple myeloma” (J Med Chem, 2007).
